Measurements published in ChEMBL document CHEMBL5316310, “Discovery of MK-8189, a Highly Potent and Selective PDE10A Inhibitor for the Treatment of Schizophrenia” (J Med Chem, 2023).
Converted amounts (≈) assume the structure as drawn. The source made the active and inactive calls. The calls are words filed in the database; no cut-off is given here.

How the values were obtained:
[1] = Half life in Rhesus monkey at 0.5 mg/kg, iv by LC-MS/MS analysis; format: ADME, organism-based, Macaca mulatta; conditions: in vivo
Summary of the method: (§1)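 IV bolus in DMSO/PEG400 (1:1). Male Wistar–Hannover rats (n = 3, ~300 g): 2 mg/kg via jugular cannula, sampled 0.03–24 h. Male rhesus (n = 3): 0.5 mg/kg into saphenous or cephalic vein, sampled to 24 h. Plasma (EDTA) analysed by LC-MS/MS after acetonitrile precipitation. Non-compartmental analysis; CL = dose/AUC0-inf; t1/2 from log-linear regression of the terminal phase. Values are means.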

[2] = In vivo receptor occupancy at PDE10A receptor in rat striatum at 0.16 mg/kg, po measured after 1 hr; format: functional
Summary of the method: (§2)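 Striatal PDE10A occupancy in rats given the compound orally during the novel object recognition test. Occupancy was not measured directly but derived from plasma concentration taken 1 h post dose. n = 4/group, reported as mean (SEM).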

[3] = target: T1, cAMP and cAMP-inhibited cGMP 3',5'-cyclic phosphodiesterase 10A (Homo sapiens, UniProt Q9Y233); test: Binding affinity to human full length His-tagged PDE10A2 assessed as on-rate constant by surface plasmon resonance analysis
T1 sequence (Q9Y233 whole entry): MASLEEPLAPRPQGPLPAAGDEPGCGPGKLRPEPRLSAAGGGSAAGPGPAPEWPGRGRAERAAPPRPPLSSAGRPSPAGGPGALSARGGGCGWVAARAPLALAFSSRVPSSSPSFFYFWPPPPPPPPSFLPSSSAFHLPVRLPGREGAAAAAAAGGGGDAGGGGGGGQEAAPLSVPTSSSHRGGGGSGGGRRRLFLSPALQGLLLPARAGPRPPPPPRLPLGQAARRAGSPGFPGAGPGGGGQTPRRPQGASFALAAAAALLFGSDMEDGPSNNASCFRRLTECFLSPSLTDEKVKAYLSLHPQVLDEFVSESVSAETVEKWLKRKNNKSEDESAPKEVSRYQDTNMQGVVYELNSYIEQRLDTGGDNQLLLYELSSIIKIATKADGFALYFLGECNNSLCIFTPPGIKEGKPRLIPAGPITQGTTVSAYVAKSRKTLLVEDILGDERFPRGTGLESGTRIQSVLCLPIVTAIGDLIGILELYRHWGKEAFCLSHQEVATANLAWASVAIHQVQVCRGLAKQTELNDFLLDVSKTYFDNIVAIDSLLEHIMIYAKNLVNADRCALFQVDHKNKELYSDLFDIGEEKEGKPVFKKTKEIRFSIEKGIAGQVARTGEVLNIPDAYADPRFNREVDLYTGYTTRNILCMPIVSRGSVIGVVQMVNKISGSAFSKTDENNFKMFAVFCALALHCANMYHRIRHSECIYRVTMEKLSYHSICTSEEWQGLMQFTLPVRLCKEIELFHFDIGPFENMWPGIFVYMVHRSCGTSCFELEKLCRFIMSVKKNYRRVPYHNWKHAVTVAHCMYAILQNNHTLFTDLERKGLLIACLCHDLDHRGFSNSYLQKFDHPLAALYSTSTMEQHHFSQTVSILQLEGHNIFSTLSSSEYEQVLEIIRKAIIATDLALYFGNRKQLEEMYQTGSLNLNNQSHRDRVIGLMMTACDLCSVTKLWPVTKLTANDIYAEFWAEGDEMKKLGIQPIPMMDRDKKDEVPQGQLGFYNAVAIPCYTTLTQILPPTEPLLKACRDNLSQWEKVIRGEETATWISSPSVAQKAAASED

[4] = In vivo receptor occupancy at PDE10A receptor in MK-801-induced psychosis rat model striatum at 0.75 mg/kg, po administered 1 hr prior to MK-801 administration and measured after 90 mins; format: functional; conditions: time 2.5 hrs
Summary of the method: (§3)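 Rats in the MK-801 locomotor study were dosed orally at 0.25, 0.50 or 0.75 mg/kg. Plasma was taken 2.5 h post dose and drug levels measured. Striatal PDE10A occupancy was derived from plasma concentration using the [3H]MK-8193 ex vivo occupancy relation. n = 8/group; mean (SEM).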

[5] = Selectivity ratio of Ki for Rhesus monkey PDE2A3 transfected in AD293 cells cytosolic fraction to Ki for human PDE10A2 transfected in human AD293 cells cytosolic fraction; format: cell-based
[6] = target: T1, cAMP and cAMP-inhibited cGMP 3',5'-cyclic phosphodiesterase 10A; test: Inhibition of human PDE10A2 transfected in human AD293 cells cytosolic fraction using cAMP as substrate by fluorescence polarization assay; format: subcellular, Cytosol
[7] = Plasma concentration in rat at 0.16 mg/kg, po measured after 1 hr; format: ADME, organism-based
Summary of the method: (§4)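 Rat novel object recognition (episodic memory) study, orally dosed. Plasma drawn 1 h post dose at end of the experiment for compound level. n = 4/group, reported as mean (SEM).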

[8] = Solubility of compound in acidic simulated gastric fluid; format: physicochemical; conditions: simulated gi fluid
[9] = Mutagenicity in Salmonella typhimurium by Ames test; format: toxicity; conditions: salmonella enterica subsp. enterica serovar typhimurium
[10] = Plasma concentration in MK-801-induced psychosis rat model at 0.75 mg/kg, po administered 1 hr prior to MK-801 administration and measured after 90 mins; format: ADME, organism-based; conditions: time 150 min
Summary of the method: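 Rats dosed orally, then MK-801 1 h later; locomotor activity recorded over 90 min. Plasma drawn 2.5 h post dose at end of the study and assayed for compound. n = 8/group, reported as mean (SEM).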

[11] = Half-life in Wistar-Hannover rat at 2 mg/kg, iv by LC-MS/MS analysis; format: ADME, organism-based; conditions: in vivo; summary of the method: as §1
[12] = Toxicity in CHO cells assessed as chromosomal aberration; format: cell-based, Cricetulus griseus; conditions: chinese hamster
[13] = Aqueous solubility of the compound at pH 7; format: physicochemical; conditions: buffer
[14] = In vivo receptor occupancy at PDE10A receptor in rat striatum at 0.25 mg/kg, po measured after 1 hr; format: functional; summary of the method: as §2
[15] = Volume of distribution at steady state in Rhesus monkey at 0.5 mg/kg, iv by LC-MS/MS analysis; format: ADME, organism-based, Macaca mulatta; conditions: in vivo, read-out: Vdss
Summary of the method: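 Three male rhesus monkeys received a 0.5 mg/kg IV bolus into the saphenous or cephalic vein, dosed from a 5 mg/mL solution in DMSO:PEG400 (1:1). EDTA plasma was collected from pre-dose to 24 h. Samples were protein-precipitated with acetonitrile and quantified by positive-ion APCI LC-MS/MS. Vdss was obtained by non-compartmental analysis as clearance × mean residence time, and values are means (n = 3).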

[16] = In vivo receptor occupancy at PDE10A receptor in MK-801-induced psychosis rat model striatum at 0.25 mg/kg, po administered 1 hr prior to MK-801 administration and measured after 90 mins; format: functional; conditions: time 2.5 hrs; summary of the method: as §3
[17] = Toxicity in rat assessed as prolactin release; conditions: in vivo
[18] = Solubility of compound in FaSSIF; format: physicochemical; conditions: simulated gi fluid
[19] = In vivo receptor occupancy at PDE10A receptor in MK-801-induced psychosis rat model striatum at 0.5 mg/kg, po administered 1 hr prior to MK-801 administration and measured after 90 mins; format: functional; conditions: time 2.5 hrs; summary of the method: as §3
[20] = Plasma concentration in rat at 0.08 mg/kg, po measured after 1 hr; format: ADME, organism-based; summary of the method: as §4
[21] = target: Somatostatin receptor type 2 (Homo sapiens, UniProt P30874); test: Displacement of [125I]somatostatin from human full-length recombinant SSTR2 expressed in CHO-K1 cells by radioligand binding assay; format: cell-based
Somatostatin receptor type 2, sequence (P30874 whole entry): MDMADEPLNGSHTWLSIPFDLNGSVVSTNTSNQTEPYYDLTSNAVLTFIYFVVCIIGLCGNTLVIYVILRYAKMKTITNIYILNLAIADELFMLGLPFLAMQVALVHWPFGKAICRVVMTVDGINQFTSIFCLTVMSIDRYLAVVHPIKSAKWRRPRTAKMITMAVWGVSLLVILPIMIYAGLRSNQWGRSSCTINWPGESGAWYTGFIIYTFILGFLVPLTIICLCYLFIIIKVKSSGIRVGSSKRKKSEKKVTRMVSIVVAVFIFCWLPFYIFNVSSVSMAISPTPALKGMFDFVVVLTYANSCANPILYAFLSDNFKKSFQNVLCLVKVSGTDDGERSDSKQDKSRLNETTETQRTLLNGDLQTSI

[22] = Protein binding in rat plasma; format: ADME, cell-free
[23] = Unbound plasma clearance in rat; format: ADME; conditions: in vivo
Summary of the method: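 Rat unbound clearance (CLu) was calculated by dividing the measured rat plasma clearance by the rat plasma free fraction.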

Rattus norvegicus = test: Cognitive-enhancing activity in rat assessed as improvement in novel object recognition at 0.16 to 0.25 mg/kg, po measured after 1 hr by novel object recognition test; format: functional, organism-based; conditions: dose 0.16-0.25 mg/kg
Summary of the method: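 Novel object recognition in rats: oral dosing, then discrimination of a novel object from one seen 48 h earlier. Doses 0.08–0.25 mg/kg; donepezil 0.56 mg/kg as positive control. Groups compared with vehicle (p < 0.05). Plasma for exposure taken 1 h post dose, n = 4/group.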

P-gp (ABCB1) = P-gp (ABCB1) (Homo sapiens, UniProt P08183); test: Substrate activity at human P-gp assessed as efflux ratio; format: ADME; conditions: not told
P-gp (ABCB1), sequence (P08183 whole entry): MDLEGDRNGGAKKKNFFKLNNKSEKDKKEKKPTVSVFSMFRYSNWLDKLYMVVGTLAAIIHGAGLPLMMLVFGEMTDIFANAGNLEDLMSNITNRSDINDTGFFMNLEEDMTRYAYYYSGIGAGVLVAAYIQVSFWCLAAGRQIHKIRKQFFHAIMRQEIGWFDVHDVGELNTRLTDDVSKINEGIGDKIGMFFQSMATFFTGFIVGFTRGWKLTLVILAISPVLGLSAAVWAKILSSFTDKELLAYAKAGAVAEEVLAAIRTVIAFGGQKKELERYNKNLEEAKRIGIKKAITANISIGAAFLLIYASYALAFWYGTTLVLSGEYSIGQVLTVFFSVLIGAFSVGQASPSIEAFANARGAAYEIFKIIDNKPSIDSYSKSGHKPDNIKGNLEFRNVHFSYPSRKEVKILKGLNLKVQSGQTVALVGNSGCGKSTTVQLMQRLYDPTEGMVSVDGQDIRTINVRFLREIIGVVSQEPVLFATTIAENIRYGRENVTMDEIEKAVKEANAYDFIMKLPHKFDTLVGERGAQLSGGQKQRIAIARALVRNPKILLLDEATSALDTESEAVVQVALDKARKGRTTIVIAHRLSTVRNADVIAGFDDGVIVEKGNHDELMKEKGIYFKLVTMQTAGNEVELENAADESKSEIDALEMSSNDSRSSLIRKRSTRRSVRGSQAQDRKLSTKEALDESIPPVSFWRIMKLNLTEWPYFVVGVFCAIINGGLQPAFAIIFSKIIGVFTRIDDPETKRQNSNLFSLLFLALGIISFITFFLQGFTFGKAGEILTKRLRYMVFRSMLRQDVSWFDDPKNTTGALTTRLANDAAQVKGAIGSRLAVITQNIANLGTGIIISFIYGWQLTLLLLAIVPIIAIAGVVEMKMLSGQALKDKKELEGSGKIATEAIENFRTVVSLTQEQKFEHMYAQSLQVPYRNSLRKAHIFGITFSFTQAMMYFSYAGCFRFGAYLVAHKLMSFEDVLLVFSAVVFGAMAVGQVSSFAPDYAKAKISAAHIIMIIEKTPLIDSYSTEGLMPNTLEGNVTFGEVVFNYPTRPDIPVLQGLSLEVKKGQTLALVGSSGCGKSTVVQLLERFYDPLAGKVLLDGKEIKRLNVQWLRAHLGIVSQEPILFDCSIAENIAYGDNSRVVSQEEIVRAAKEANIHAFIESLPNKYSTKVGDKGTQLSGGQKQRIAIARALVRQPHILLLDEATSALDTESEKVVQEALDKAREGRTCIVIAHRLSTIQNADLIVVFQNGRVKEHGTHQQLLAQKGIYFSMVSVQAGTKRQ

[24] = Selectivity ratio of Ki for N-terminal GST-tagged full length human recombinant PDE9A2 expressed in baculovirus-infected Sf9 cells to Ki for human PDE10A2 transfected in human AD293 cells cytosolic fraction
[25] = target: T1, cAMP and cAMP-inhibited cGMP 3',5'-cyclic phosphodiesterase 10A; test: Reversible binding affinity to human full length His-tagged PDE10A2 assessed as half-life on the enzyme measured at 25 degC by surface plasmon resonance analysis
[26] = Selectivity ratio of Ki for N-terminal GST-tagged human recombinant PDE11A4 (1 to 943 residues) expressed in baculovirus-infected Sf9 cells to Ki for human PDE10A2 transfected in human AD293 cells cytosolic fraction
[27] = Oral bioavailability in Wistar-Hannover rat at 10 mg/kg; format: ADME, organism-based; conditions: in vivo
Summary of the method: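 Oral gavage, 5 mL/kg. Rats (n = 3 male Wistar–Hannover) received 10 mg/kg in acidified 10% Tween 80, pH 2, sampled 0.25–24 h. Rhesus (2 female, 1 male) received 5 mg/kg in 0.5% methylcellulose with 1 mol equiv HCl. Plasma quantified by LC-MS/MS. F was taken from dose-adjusted PO/IV AUC0-inf ratios versus the 2 mg/kg (rat) or 0.5 mg/kg (rhesus) IV legs; values are means of n = 3.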

[28] = target: T1, cAMP and cAMP-inhibited cGMP 3',5'-cyclic phosphodiesterase 10A; test: Inhibition of human recombinant full length PDE10A

Structure (SMILES): Cc1ccc([C@H]2C[C@@H]2COc2cc(NCc3nnc(C)s3)nc(C)n2)nc1 [MK-8189]
- t1/2 [1]: 4.2 h
- Occ [2]: 29%
- K [3]: 8 10^7/M/s
- Occ [4]: 50%
- Ratio Ki [5]: > 500000
- Ki [6]: 0.029 nM
- concentration at 1 h [7]: 18 nM
- solubility [8]: 5000 µg/mL (≈ 13.1 mM)
- Activity [9]: Non-Toxic
- concentration at 2.5 h [10]: 50 nM
- t1/2 [11]: 4.8 h
- Activity [12]: Non-Toxic
- solubility [13]: 167 µM (≈ 63.9 µg/mL)
- Occ [14]: 34%
- Vd [15]: 1.4 L/kg
- Occ [16]: 25%
- Activity [17]: Non-Toxic
- solubility [18]: 170 µg/mL (≈ 0.444 mM)
- Occ [19]: 41%
- concentration at 1 h [20]: 16 nM
- IC50 [21]: 2800 nM
- PPB [22]: 91.8%
- CL free [23]: 260 mL/min/kg
- Activity (Rattus norvegicus): Active
- efflux ratio (P-gp (ABCB1)): < 2
- Ratio Ki [24]: > 500000
- T1/2 [25]: 6.7 min
- Ratio Ki [26]: > 500000
- F [27]: 46%
- IC50 [28]: 1.6 nM
